Data set [1] in a line: Apparent oral clearance in human by covariate model. It is filed as ADME, organism-based. The settings on record: in vivo. A digest of the protocol: (§1)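 HIV-infected patients (ANRS 107) on atazanavir plus ritonavir plus tenofovir plus optimized background. Week-6 predose plasma trough samples; 10-patient substudy also sampled at 1, 2, 3, 5, 8 and 24 h postdose. Plasma held at −20°C, assayed by LC-MS/MS (LOQ 1 ng/ml). Population analysis used a one-compartment model with first-order absorption and elimination, exponential interindividual variability and proportional residual error.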

A short description of data set [2]: AUC in patient with => 40 IU/liter ALAT level by one-compartment model. The settings on record: human, in vivo. It counts as ADME, organism-based. In a few lines:
as §1

Data set [3] can be described thus: AUC in patient with elevated alpha-1- glycoprotein acid level by covariate model. Particulars: human, in vivo. It counts as ADME, organism-based. A digest of the protocol:
as §1

Data set [4] can be described thus: Half life in patient with elevated alpha-1- glycoprotein acid level by one-compartment model. It counts as ADME, organism-based. Particulars: human, in vivo. In a few lines: as §1
Data set [5] is described as follows: Binding affinity to human alpha-1-glycoprotein acid. It is filed as ADME. In a few lines: (§2)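 In vitro binding: alpha-1 glycoprotein acid or serum albumin solutions in pH 7.4 phosphate-buffered saline with added atazanavir. Bound and unbound drug separated by ultrafiltration of 500-µl samples (30,000 Da cutoff membrane), 2 h at 30°C. Ultrafiltrate drug measured by HPLC-UV at 220 nm (C18 column, liquid-liquid extraction, internal standard). Unbound fraction taken as unbound/total concentration. Binding profiled as bound versus unbound concentration.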

A short description of data set [6]: Half life in patient with => 40 IU/liter ALAT level by covariate model. It is filed as ADME, organism-based. The settings on record: human, in vivo. In a few lines:
as §1

The target of the next data set is Albumin (Homo sapiens, UniProt P02768). Kind of data set: Binding affinity to human serum albumin. It counts as ADME. The settings on record: isolated protein. A digest of the protocol:
as §2

Data set [7] is described as follows: Apparent volume of distribution with respect to the bioavailability in human by one-comparment model. It is filed as ADME, organism-based. The settings on record: in vivo, read-out: Vc/F. A digest of the protocol:
as §1

A short description of data set [8]: Apparent volume of distribution with respect to the bioavailability in human by covariate model. It counts as ADME, organism-based. Particulars: in vivo, read-out: Vc/F. In a few lines: as §1
The nature of data set [9]: Apparent oral clearance in human by one-compartment model. It is filed as ADME, organism-based. The settings on record: in vivo. In a few lines: as §1
Data set [10] can be described thus: AUC in patient with => 40 IU/liter ALAT level by covariate model. It is filed as ADME, organism-based. Particulars: human, in vivo. In a few lines: as §1
Data set [11] in a line: AUC in patient with elevated alpha-1- glycoprotein acid level by one-compartment model. It counts as ADME, organism-based. Particulars: human, in vivo. A digest of the protocol: as §1
The species named for data set [12] is Homo sapiens. Kind of data set: Absorption rate constant in human by covariate model. It counts as ADME, organism-based. The settings on record: in vivo. A digest of the protocol:
as §1

Data set [13] is described as follows: Half life in patient with => 40 IU/liter ALAT level by one-compartment model. It counts as ADME, organism-based. Particulars: human, in vivo. In a few lines:
as §1

Data set [14] in a line: Half life in patient with elevated alpha-1- glycoprotein acid level by covariate model. It counts as ADME, organism-based. The settings on record: human, in vivo. A digest of the protocol:
as §1

The species named for data set [15] is Homo sapiens. Kind of data set: Absorption rate constant in human by one-compartment model. It counts as ADME, organism-based. Particulars: in vivo. A digest of the protocol: as §1

The values below come from ChEMBL document CHEMBL1212800, “Influence of alpha-1 glycoprotein acid concentrations and variants on atazanavir pharmacokinetics in HIV-infected patients included in the ANRS 107 trial” (Antimicrob Agents Chemother, 2010).

SMILES strings stand for the structures.

Sequence of Albumin (P02768 whole entry): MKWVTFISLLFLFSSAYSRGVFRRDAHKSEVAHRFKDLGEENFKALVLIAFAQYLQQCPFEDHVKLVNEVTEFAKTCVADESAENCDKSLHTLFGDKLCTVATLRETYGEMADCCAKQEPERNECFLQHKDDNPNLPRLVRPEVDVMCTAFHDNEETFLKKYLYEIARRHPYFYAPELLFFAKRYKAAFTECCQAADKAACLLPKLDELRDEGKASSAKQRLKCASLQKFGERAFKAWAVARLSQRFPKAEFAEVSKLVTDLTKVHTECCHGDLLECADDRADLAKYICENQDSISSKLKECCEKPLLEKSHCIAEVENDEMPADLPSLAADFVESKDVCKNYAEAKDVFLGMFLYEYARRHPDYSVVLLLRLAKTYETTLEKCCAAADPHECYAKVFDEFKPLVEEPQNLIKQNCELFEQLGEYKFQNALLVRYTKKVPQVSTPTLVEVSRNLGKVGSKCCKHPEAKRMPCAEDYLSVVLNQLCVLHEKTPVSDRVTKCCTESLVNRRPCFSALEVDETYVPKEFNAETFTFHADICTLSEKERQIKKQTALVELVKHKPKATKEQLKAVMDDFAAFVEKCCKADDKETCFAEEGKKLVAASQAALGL

On to `COC(=O)N[C@H](C(=O)N[C@@H](Cc1ccccc1)[C@@H](O)CN(Cc1ccc(-c2ccccn2)cc1)NC(=O)[C@@H](NC(=O)OC)C(C)(C)C)C(C)(C)C` [ATAZANAVIR], for which the CL/F is 222 mL/min in data set [1] and 130 mL/min in [9]. For the same molecule, the AUC in [2] is 47400 ng·h/mL; in data set [3], 49600 ng·h/mL; in data set [10] it was 47400 ng·h/mL; in [11] it was 49600 ng·h/mL. Moreover, the half-life in data set [4] is 9 h; in [6] it was 7.8 h; in data set [13], 7.8 h; in data set [14], 9 h. For the same molecule, the Activity in data set [5] was 31.1%; on Albumin, 21.3%. In addition, the Vd/F stood at 78.2 L in [7] and 79.7 L in [8]. Also, the ka in the data set filed under Homo sapiens [12] is 0.73 h⁻¹; in the data set filed under Homo sapiens [15], 0.75 h⁻¹.
